According to ChEMBL document CHEMBL4346670, “Discovery of Novel Janus Kinase (JAK) and Histone Deacetylase (HDAC) Dual Inhibitors for the Treatment of Hematological Malignancies” (J Med Chem, 2019):

Key:
K562 [1] = experiment: Induction of apoptosis in human K562 cells assessed as viable cells at 1 uM after 24 hrs by Annexin-V/propidium iodide staining-based flow cytometric analysis (reference value: 85.7%); format: functional; conditions: Homo sapiens, K562, 24 h; read-out: Activity
[2] = biological target: T1, Protein deacetylase HDAC6 (Homo sapiens, UniProt Q9UBN7); experiment: Inhibition of HDAC6 (unknown origin) using Boc-Lys(acetyl)-AMC as substrate preincubated for 5 mins followed by substrate addition and measured after 30 mins by fluorescence assay
T1 sequence (Q9UBN7 whole entry): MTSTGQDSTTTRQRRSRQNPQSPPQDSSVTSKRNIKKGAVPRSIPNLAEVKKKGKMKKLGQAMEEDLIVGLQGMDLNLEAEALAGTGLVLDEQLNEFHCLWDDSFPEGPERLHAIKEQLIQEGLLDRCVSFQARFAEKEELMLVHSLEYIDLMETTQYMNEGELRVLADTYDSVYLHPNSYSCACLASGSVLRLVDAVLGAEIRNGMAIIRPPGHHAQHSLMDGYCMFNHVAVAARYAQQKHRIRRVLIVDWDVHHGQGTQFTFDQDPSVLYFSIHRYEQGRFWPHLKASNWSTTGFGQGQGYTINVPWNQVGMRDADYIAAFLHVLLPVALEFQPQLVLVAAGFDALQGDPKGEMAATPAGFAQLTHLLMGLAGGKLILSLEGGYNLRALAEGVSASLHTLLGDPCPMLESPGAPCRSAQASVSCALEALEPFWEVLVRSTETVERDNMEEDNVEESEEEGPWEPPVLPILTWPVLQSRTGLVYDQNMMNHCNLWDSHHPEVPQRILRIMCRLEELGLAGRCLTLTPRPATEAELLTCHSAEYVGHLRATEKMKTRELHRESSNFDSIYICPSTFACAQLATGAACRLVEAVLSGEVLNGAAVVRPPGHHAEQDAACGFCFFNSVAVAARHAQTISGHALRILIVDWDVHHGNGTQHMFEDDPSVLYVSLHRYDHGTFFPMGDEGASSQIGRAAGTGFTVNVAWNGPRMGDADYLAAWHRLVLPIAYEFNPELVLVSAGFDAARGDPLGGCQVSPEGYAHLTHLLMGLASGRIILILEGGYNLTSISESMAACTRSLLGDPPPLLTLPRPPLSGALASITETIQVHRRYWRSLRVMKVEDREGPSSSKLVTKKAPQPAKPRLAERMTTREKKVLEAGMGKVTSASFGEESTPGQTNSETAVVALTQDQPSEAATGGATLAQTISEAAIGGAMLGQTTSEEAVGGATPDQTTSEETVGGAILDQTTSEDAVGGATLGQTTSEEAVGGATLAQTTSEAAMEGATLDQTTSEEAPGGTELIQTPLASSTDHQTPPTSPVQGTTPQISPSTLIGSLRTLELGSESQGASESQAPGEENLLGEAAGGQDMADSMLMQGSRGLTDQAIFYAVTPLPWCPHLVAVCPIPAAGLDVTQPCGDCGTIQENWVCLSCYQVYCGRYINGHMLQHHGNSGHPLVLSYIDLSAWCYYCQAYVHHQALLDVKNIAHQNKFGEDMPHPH

K562 [3] = experiment: Induction of apoptosis in human K562 cells assessed as necrotic apoptotic cells at 1 uM after 24 hrs by Annexin-V/propidium iodide staining-based flow cytometric analysis (reference value: 0.827%); format: functional
K562 [4] = experiment: Induction of apoptosis in human K562 cells assessed as late apoptotic cells at 1 uM after 24 hrs by Annexin-V/propidium iodide staining-based flow cytometric analysis (reference value: 5.87%); format: functional
[5] = biological target: Non-receptor tyrosine-protein kinase TYK2 (Homo sapiens, UniProt P29597); experiment: Inhibition of recombinant human TYK2 using Ulight-CAGAGAIETDKEYYTVKD as substrate measured after 60 mins by LANCE assay
Non-receptor tyrosine-protein kinase TYK2, sequence (P29597 whole entry): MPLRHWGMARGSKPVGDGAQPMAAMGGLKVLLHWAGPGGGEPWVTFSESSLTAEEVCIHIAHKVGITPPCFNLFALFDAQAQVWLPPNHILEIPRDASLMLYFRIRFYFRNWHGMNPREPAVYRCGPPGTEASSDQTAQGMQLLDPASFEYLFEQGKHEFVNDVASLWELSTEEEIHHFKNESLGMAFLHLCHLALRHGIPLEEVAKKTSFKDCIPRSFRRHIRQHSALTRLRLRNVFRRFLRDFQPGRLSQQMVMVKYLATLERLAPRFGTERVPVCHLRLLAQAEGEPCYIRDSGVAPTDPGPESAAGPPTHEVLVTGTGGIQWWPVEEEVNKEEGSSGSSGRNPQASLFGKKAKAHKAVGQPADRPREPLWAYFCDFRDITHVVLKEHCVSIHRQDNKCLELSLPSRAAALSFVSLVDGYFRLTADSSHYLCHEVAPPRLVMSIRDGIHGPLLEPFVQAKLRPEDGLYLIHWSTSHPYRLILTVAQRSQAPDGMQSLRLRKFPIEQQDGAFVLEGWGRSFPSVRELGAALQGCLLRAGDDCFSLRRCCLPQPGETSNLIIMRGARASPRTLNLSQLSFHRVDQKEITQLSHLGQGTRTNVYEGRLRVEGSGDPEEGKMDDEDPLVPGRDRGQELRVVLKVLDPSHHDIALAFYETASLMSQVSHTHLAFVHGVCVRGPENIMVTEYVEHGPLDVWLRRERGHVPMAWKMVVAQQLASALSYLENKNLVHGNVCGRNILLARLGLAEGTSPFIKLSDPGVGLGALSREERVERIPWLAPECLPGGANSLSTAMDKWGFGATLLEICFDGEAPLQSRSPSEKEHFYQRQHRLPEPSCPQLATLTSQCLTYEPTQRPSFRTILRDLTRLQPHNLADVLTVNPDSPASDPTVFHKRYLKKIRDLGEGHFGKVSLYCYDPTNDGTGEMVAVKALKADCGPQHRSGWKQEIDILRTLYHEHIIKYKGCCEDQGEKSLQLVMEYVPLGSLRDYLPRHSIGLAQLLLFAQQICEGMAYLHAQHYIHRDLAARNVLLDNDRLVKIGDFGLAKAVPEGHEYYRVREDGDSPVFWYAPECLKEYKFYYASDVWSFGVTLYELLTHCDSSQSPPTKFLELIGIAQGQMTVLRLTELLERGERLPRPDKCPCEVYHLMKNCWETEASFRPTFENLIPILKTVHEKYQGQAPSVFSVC
How it was run: (§1)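 Human recombinant JAK enzyme assays run by a contract lab. IC50 was taken from a non-linear curve fit, with all parameters allowed to float. Assays were run in replicate (n>2) and reported as mean ± SD.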

Jurkat = experiment: Antiproliferative activity against human Jurkat cells assessed as reduction in cell viability after 48 hrs by MTT assay; format: functional, cell-based
[6] = biological target: Tyrosine-protein kinase JAK1 (Homo sapiens, UniProt P23458); experiment: Inhibition of recombinant human JAK1 using Ulight-CAGAGAIETDKEYYTVKD as substrate measured after 60 mins by LANCE assay; how it was run: as §1
Tyrosine-protein kinase JAK1, sequence (P23458 whole entry): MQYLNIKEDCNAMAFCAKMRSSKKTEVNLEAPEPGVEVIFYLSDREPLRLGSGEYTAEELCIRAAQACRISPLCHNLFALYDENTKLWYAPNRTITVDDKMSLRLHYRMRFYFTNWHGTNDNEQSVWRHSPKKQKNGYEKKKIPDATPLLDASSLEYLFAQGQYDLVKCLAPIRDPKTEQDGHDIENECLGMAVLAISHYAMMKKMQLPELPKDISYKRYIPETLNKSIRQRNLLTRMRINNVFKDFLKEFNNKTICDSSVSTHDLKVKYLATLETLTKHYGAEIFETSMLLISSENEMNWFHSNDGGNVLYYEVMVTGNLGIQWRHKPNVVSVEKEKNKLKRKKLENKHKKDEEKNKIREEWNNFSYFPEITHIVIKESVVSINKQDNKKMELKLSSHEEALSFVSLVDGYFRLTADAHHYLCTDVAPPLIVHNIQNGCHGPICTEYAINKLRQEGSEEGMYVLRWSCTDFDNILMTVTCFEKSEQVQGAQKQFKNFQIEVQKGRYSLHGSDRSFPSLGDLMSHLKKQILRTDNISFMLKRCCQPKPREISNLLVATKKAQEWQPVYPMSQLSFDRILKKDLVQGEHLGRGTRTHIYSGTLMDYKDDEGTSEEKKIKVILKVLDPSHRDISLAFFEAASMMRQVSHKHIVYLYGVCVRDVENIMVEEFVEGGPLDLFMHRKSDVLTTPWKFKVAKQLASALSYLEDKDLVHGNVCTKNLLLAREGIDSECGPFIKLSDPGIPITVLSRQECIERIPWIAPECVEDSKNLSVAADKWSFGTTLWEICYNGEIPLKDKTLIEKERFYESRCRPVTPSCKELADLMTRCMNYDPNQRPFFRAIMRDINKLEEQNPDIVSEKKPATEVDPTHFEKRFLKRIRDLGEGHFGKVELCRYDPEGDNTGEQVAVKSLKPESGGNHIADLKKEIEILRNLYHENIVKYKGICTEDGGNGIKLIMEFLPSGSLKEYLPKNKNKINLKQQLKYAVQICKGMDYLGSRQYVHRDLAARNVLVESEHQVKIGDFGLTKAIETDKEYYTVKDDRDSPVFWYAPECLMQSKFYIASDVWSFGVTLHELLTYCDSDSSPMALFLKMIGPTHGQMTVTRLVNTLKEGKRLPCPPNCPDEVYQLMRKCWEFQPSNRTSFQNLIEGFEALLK

K562 [7] = experiment: Induction of apoptosis in human K562 cells assessed as early apoptotic cells at 1 uM after 24 hrs by Annexin-V/propidium iodide staining-based flow cytometric analysis (reference value: 7.55%); format: functional
HEL [8] = experiment: Induction of apoptosis in HEL cells assessed as necrotic apoptotic cells at 1 uM after 24 hrs by Annexin-V/propidium iodide staining-based flow cytometric analysis (reference value: 0.011%); format: functional, Homo sapiens
HEL [9] = experiment: Antiproliferative activity against HEL cells harboring JAK2 V617F mutant assessed as reduction in cell viability after 48 hrs by MTT assay; format: functional, cell-based; conditions: Homo sapiens
Histone deacetylase 8 = biological target: T2, Histone deacetylase 8 (Homo sapiens, UniProt Q9BY41); experiment: Inhibition of HDAC8 (unknown origin) using Boc-Lys(trifluoroacetyl)-AMC as substrate preincubated for 5 mins followed by substrate addition and measured after 30 mins by fluorescence assay
T2 sequence (Q9BY41 whole entry): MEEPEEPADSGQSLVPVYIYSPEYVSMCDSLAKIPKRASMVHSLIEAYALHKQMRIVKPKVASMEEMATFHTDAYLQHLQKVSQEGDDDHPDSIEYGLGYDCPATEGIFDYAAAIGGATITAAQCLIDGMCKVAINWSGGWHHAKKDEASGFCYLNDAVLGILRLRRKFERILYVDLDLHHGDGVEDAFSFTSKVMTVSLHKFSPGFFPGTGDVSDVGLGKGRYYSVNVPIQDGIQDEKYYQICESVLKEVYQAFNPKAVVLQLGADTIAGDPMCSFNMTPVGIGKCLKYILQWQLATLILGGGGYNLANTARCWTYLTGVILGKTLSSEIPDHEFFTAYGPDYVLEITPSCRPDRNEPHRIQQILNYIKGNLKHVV

HEL [10] = experiment: Induction of apoptosis in HEL cells assessed as early apoptotic cells at 1 uM after 24 hrs by Annexin-V/propidium iodide staining-based flow cytometric analysis (reference value: 12.5%); format: functional, Homo sapiens
Histone deacetylase 2 = Histone deacetylase 2 (Homo sapiens, UniProt Q92769); experiment: Inhibition of HDAC2 (unknown origin) using Boc-Lys(acetyl)-AMC as substrate preincubated for 5 mins followed by substrate addition and measured after 30 mins by fluorescence assay
Histone deacetylase 2, sequence (Q92769 whole entry): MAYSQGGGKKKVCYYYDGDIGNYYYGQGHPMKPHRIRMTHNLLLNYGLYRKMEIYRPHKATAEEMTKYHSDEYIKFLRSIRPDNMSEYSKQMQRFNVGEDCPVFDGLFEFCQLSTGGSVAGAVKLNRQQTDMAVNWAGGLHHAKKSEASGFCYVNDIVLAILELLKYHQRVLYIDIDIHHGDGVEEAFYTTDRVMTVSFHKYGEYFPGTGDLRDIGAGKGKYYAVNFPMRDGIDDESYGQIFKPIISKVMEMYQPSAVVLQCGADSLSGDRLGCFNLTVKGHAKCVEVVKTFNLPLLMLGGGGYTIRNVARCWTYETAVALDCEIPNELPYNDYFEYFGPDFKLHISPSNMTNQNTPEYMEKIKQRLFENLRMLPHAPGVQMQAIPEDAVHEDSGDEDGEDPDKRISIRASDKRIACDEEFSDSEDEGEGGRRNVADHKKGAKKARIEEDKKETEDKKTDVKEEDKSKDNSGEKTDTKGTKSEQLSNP

MOLT-4 = experiment: Antiproliferative activity against human MOLT4 cells assessed as reduction in cell viability after 48 hrs by MTT assay; format: functional, cell-based; conditions: MOLT-4, 48 h
How it was run: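 Cells kept in RPMI1640 with 10% FBS at 37 °C, 5% CO2. Seeded and grown for 12 h, then exposed to a range of compound concentrations for 48 h. 0.5% MTT added for 4 h, formazan dissolved in DMSO, absorbance read at 570 nm.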

Histone deacetylase = experiment: Inhibition of HDAC in human HeLa nuclear extract using Boc-Lys(acetyl)-AMC as substrate preincubated for 5 mins followed by substrate addition and measured after 30 mins by fluorescence assay; format: cell-based

SMILES | viability at 1 µM (K562 [1]) [%] | IC50 [2] [nM] | Activity (K562 [3]) [%] | Activity (K562 [4]) [%] | IC50 [5] [nM] | IC50 (Jurkat) [nM] | IC50 [6] [nM] | Activity (K562 [7]) [%] | Activity (HEL [8]) [%] | IC50 (HEL [9]) [nM] | IC50 (Histone deacetylase 8) [nM] | Activity (HEL [10]) [%] | IC50 (Histone deacetylase 2) [nM] | IC50 (MOLT-4) [nM] | IC50 (Histone deacetylase) [nM]
O=C(CCCCCn1cc(Nc2ncc(Cl)c(Nc3ccc(Cl)cc3)n2)cn1)NO | 17.6 | 14 | 1.07 | 46.9 | 49 | 60 | 4.8 | 34.4 | 7.97 | 90 | 2470 | 27.8 | 120 | 80 | 2
O=C(CCCCCCn1cc(Nc2ncc(Cl)c(Nc3cccc(Cl)c3)n2)cn1)NO | 53.6 | 41 | 1.14 | 30 | 67 | 100 | 15 | 15.3 | 2.58 | 140 | 840 | 22.8 | 130 | 130 | 20
